Data published in ChEMBL document CHEMBL4725347, “Discovery of a Monoiodo Aza-BODIPY Near-Infrared Photosensitizer: in vitro and in vivo Evaluation for Photodynamic Therapy” (J Med Chem, 2020).

Columns and labels:
[1] = Absorption property of the compound in chloroform assessed as hypsochromic shift by measuring maximum absorption wavelength by UV-visible spectrophotometric method; type: physicochemical
How it was run: (§1)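 Electronic absorption spectra recorded by UV-visible spectrophotometry at room temperature. Solvents were chloroform, isopropanol, acetonitrile, DMF, and PBS buffer containing 1% Cremophor EL/1,2-propanediol (10:3, v:v). Chloroform data were referenced to the non-halogenated parent dye.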

[2] = Absorption property of the compound in chloroform assessed as absorption coefficient by UV-visible spectrophotometric method; type: physicochemical; how it was run: as §1
[3] = Emission property of the compound in chloroform assessed as maximum emission wavelength by fluorescence spectrophotometric method; type: physicochemical
How it was run: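 Fluorescence spectrum recorded in chloroform by fluorescence spectrophotometer at room temperature.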

[4] = Induction of singlet oxygen generation in N,N-dimethylformamide assessed as relative rate of DPBF degradation to MB at 1 uM irradiated with 90 mW/cm2 halogen light; type: functional
How it was run: (§2)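 Singlet oxygen generation measured with 1,3-diphenylisobenzofuran (DPBF) as scavenger. The decrease in DPBF absorbance at 411 nm was monitored over time during light irradiation, and the photodegradation rate was calculated.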

[5] = Dark toxicity in human HeLa cells assessed as reduction in cell viability after 3 hrs by MTT assay; type: cell-based
How it was run: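 Compound was formulated with Cremophor EL/1,2-propanediol in PBS, filtered, and its concentration confirmed by UV-Vis. HeLa cells in DMEM with 10% FBS at 37 °C, 5% CO2 were seeded at 3×10^3 cells/well and adhered overnight. Cells were exposed to graded concentrations for 3 h without light, incubated 24 h, then MTT 0.5 mg/mL for 4 h; formazan dissolved in DMSO, A490 read.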

HeLa = assay: Phototoxicity against human HeLa cells assessed as reduction in cell viability preincubated for 3 hrs followed by 54 J/cm2 light irradiation and measured after 24 hrs by MTT assay; type: functional, cell-based; conditions: light or radiation study
How it was run: (§3)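 PS formulated in PBS containing Cremophor EL/1,2-propanediol (10:3, v:v) after THF removal, filtered, with concentration confirmed by UV-Vis. Cells were grown in DMEM with 10% FBS and seeded at 3×10^3 per well overnight. They were incubated with PS for 3 h, irradiated at λ > 590 nm, kept 24 h at 37 °C, then given MTT (0.5 mg/mL, 4 h) with DMSO solubilization and A490 read-out.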

[6] = Dark toxicity in human MCF7 cells assessed as reduction in cell viability after 3 hrs by MTT assay; type: cell-based
MCF7 = assay: Phototoxicity against human MCF7 cells assessed as reduction in cell viability preincubated for 3 hrs followed by 54 J/cm2 light irradiation and measured after 24 hrs by MTT assay; type: functional, cell-based; conditions: MCF7, light or radiation study; how it was run: as §3
[7] = Dark toxicity in human SW480 cells assessed as reduction in cell viability after 3 hrs by MTT assay; type: cell-based
SW480 = assay: Phototoxicity against human SW480 cells assessed as reduction in cell viability preincubated for 3 hrs followed by 54 J/cm2 light irradiation and measured after 24 hrs by MTT assay; type: functional, cell-based; conditions: SW480, light or radiation study; how it was run: as §3
[8] = Photostability of the compound in N,N-dimethylformamide assessed as compound degradation irradiated with 90 mW/cm2 light; type: physicochemical
[9] = Absorption property of the compound in PBS containing 1% Cremophor EL/1,2-propanediol (10:3, v:v) system assessed as absorption coefficient by UV-visible spectrophotometric method; type: physicochemical; conditions: buffer; how it was run: as §1
[10] = Absorption property of the compound in isopropanol assessed as absorption coefficient by UV-visible spectrophotometric method; type: physicochemical; how it was run: as §1
[11] = Absorption property of the compound in acetonitrile assessed as absorption coefficient by UV-visible spectrophotometric method; type: physicochemical; how it was run: as §1
[12] = Absorption property of the compound in N,N-dimethylformamide assessed as absorption coefficient by UV-visible spectrophotometric method; type: physicochemical; how it was run: as §1
[13] = Induction of singlet oxygen generation in isopropanol assessed as relative rate of DPBF degradation to MB at 1 uM irradiated with 90 mW/cm2 halogen light; type: functional; how it was run: as §2
[14] = Induction of singlet oxygen generation in PBS containing 1% Cremophor EL/1,2-propanediol (10:3, v:v) system assessed as relative rate of DPBF degradation to MB at 1 uM irradiated with 90 mW/cm2 halogen light; type: functional; how it was run: as §2
[15] = Photostability of the compound in acetonitrile assessed as compound degradation irradiated with 90 mW/cm2 light; type: physicochemical
[16] = Photostability of the compound in isopropanol assessed as compound degradation irradiated with 90 mW/cm2 light; type: physicochemical
[17] = Photostability of the compound in PBS containing 1% Cremophor EL/1,2-propanediol (10:3, v:v) system assessed as compound degradation irradiated with 90 mW/cm2 light; type: physicochemical; conditions: buffer
[18] = Stability of the compound in acetonitrile assessed as compound degradation under dark condition; type: physicochemical
[19] = Stability of the compound in PBS containing 1% Cremophor EL/1,2-propanediol (10:3, v:v) system assessed as compound degradation under dark condition; type: physicochemical; conditions: buffer

Activity [1] [nm] | Activity [2] [M⁻¹ cm⁻¹] | Activity [3] [nm] | Structure (SMILES) | fold change (FC) [4] | IC50 at 3 h [5] [µM] | IC50 (HeLa) [µM] | IC50 at 3 h [6] [µM] | IC50 (MCF7) [µM] | IC50 at 3 h [7] [µM] | IC50 (SW480) [µM] | further results
695 | 81500 | 740 | COc1ccc2c(c1)CCc1c(-c3ccccc3)c3n(c1-2)[B-](F)(F)[N+]1=C(c2cccs2)C(I)=C(c2ccccc2)C1=N3 | 0.37 | > 50 | 0.46 | > 50 | 0.75 | > 50 | 0.83 | –
679 | 76000 | 720 | COc1ccc(C2=[N+]3C(=Nc4c(-c5ccccc5)c(Br)c(-c5ccc(OC)cc5)n4[B-]3(F)F)C(c3ccccc3)=C2I)cc1 | 0.65 | > 50 | 0.31 | > 50 | 0.42 | > 50 | 0.53 | Stabilty [8]: Unstable; Activity [9]: 34000 M⁻¹ cm⁻¹; Activity [10]: 59300 M⁻¹ cm⁻¹; Activity [11]: 59300 M⁻¹ cm⁻¹; Activity [12]: 59300 M⁻¹ cm⁻¹; fold change (FC) [13]: 6.8; fold change (FC) [14]: 2.3; Stabilty [15]: Stable; Stabilty [16]: Stable; Stabilty [17]: Stable; Stabilty [18]: Unstable; Stabilty [19]: Unstable
662 | 92000 | 688 | Cc1ccc(C2=[N+]3C(=Nc4c(-c5ccccc5)c(I)c(-c5ccc(C)cc5)n4[B-]3(F)F)C(c3ccccc3)=C2I)cc1 | 0.28 | > 50 | 13.4 | > 50 | 5.3 | > 50 | > 25 | –
688 | 99000 | 725 | COc1ccc(C2=[N+]3C(=Nc4c(-c5ccccc5)cc(-c5ccc(OC)cc5)n4[B-]3(F)F)C(c3ccccc3)=C2)cc1 | 0.04 | > 50 | 11.6 | > 50 | 9.4 | > 50 | 12.1 | Stabilty [8]: Unstable; fold change (FC) [13]: 0.28; fold change (FC) [14]: 0.3; Stabilty [15]: Stable; Stabilty [16]: Stable; Stabilty [17]: Stable; Stabilty [18]: Unstable; Stabilty [19]: Unstable
682 | 110000 | 709 | COc1ccc2c(c1)CCc1c(-c3ccccc3)c3n(c1-2)[B-](F)(F)[N+]1=C(c2ccc(C)cc2)C(I)=C(c2ccccc2)C1=N3 | 0.25 | > 50 | 0.11 | > 50 | 0.41 | > 50 | 0.66 | –
658 | 83600 | 685 | Cc1ccc(C2=[N+]3C(=Nc4c(-c5ccccc5)cc(-c5ccc(C)cc5)n4[B-]3(F)F)C(c3ccccc3)=C2Br)cc1 | 0.12 | > 50 | 7.2 | > 50 | 2.6 | > 50 | > 25 | –
658 | 79900 | 685 | Cc1ccc(C2=[N+]3C(=Nc4c(-c5ccccc5)c(Br)c(-c5ccc(C)cc5)n4[B-]3(F)F)C(c3ccccc3)=C2Br)cc1 | 0.22 | > 50 | 4.3 | > 50 | 1.5 | > 50 | 16.1 | –
714 | 73700 | 753 | COc1ccc2c(c1)CCc1c(-c3ccccc3)c3n(c1-2)[B-](F)(F)[N+]1=C(c2ccc(C)s2)C(Br)=C(c2ccccc2)C1=N3 | 0.14 | > 50 | 22.6 | > 50 | > 25 | > 50 | > 25 | –
716 | 76900 | 756 | COc1ccc2c(c1)CCc1c(-c3ccccc3)c3n(c1-2)[B-](F)(F)[N+]1=C(c2ccc(C)s2)C(I)=C(c2ccccc2)C1=N3 | 0.42 | > 50 | 12.3 | > 50 | 16.6 | > 50 | 21.4 | –
732 | 71700 | 766 | Cc1ccc(C2=[N+]3C(=Nc4c(-c5ccccc5)cc(-c5ccc(C)s5)n4[B-]3(F)F)C(c3ccccc3)=C2I)s1 | 0.32 | > 50 | 15.6 | > 50 | 7.7 | > 50 | 20.6 | –
689 | 101300 | 725 | COc1ccc(C2=[N+]3C(=Nc4c(-c5ccccc5)c5c(n4[B-]3(F)F)-c3ccc(OC)cc3CC5)C(c3ccccc3)=C2I)cc1 | 1.2 | > 50 | 0.081 | > 50 | 0.14 | > 50 | 0.12 | –
732 | 91300 | 768 | Cc1ccc(C2=[N+]3C(=Nc4c(-c5ccccc5)c(I)c(-c5ccc(C)s5)n4[B-]3(F)F)C(c3ccccc3)=C2I)s1 | 0.36 | > 50 | > 25 | > 50 | 16.4 | > 50 | > 25 | –
659 | 89600 | 690 | Cc1ccc(C2=[N+]3C(=Nc4c(-c5ccccc5)cc(-c5ccc(C)cc5)n4[B-]3(F)F)C(c3ccccc3)=C2I)cc1 | 0.26 | > 50 | 2.6 | > 50 | 1.2 | > 50 | 12.4 | –
682 | 104400 | 709 | COc1ccc2c(c1)CCc1c(-c3ccccc3)c3n(c1-2)[B-](F)(F)[N+]1=C(c2ccc(C)cc2)C(Br)=C(c2ccccc2)C1=N3 | 0.14 | > 50 | 1.2 | > 50 | 8.1 | > 50 | 15.6 | –
692 | 90300 | 724 | COc1ccc(C2=[N+]3C(=Nc4c(-c5ccccc5)c5c(n4[B-]3(F)F)-c3ccc(OC)cc3CC5)C(c3ccccc3)=C2Br)cc1 | 0.17 | > 50 | 0.83 | > 50 | 4.5 | > 50 | 1.9 | –
